Test results: ChEMBL document CHEMBL1147547, “Novel GSK-3 inhibitors with improved cellular activity” (Bioorg Med Chem Lett, 2004)
Active and inactive are the calls of the source. No cut-off for these calls is given here.

How the values were obtained:
[1] = target: T1, Glycogen synthase kinase-3 (Homo sapiens, UniProt P49840+P49841); assay: Inhibition of glycogen synthase kinase-3 (GSK3-beta); assay type: protein assay
Procedure, shortened: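 GSK-3β (20 nM final) in HEPES pH 7.2 with 10 mM MgCl2, 0.1 mg/mL BSA, 1 mM DTT, 0.3 mg/mL heparin. Substrate 2.8 µM biotinylated phospho-primed GS peptide, with 2.5 µM ATP plus [γ-33P]-ATP. Stopped after 40 min with EDTA. Streptavidin SPA beads added and counted. Reported as pIC50.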

MDCK = assay: Cell permeation in MDCK cells; assay type: functional, Canis lupus familiaris
[2] = target: T1, Glycogen synthase kinase-3; assay: Maximal glycogen synthesis in rat L6 skeletal muscle cells in response to 1 uM insulin; assay type: functional, cell-based
Procedure, shortened: (§1)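 Rat L6 muscle cells, with glycogen synthesis tracked as 14C-glucose incorporated into glycogen. Maximum glycogen produced by the compound is expressed as a percentage of the maximum produced by 1 µM insulin.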

[3] = target: T1, Glycogen synthase kinase-3; assay: Stimulation of glycogen synthesis in rat skeletal muscle L6 cells
[4] = target: T1, Glycogen synthase kinase-3; assay: Maximal glycogen synthesis in rat L6 skeletal muscle cells in response to 1 uM insulin (inactive); assay type: functional, cell-based; procedure, shortened: as §1

T1 sequence (P49840 whole entry, looked up): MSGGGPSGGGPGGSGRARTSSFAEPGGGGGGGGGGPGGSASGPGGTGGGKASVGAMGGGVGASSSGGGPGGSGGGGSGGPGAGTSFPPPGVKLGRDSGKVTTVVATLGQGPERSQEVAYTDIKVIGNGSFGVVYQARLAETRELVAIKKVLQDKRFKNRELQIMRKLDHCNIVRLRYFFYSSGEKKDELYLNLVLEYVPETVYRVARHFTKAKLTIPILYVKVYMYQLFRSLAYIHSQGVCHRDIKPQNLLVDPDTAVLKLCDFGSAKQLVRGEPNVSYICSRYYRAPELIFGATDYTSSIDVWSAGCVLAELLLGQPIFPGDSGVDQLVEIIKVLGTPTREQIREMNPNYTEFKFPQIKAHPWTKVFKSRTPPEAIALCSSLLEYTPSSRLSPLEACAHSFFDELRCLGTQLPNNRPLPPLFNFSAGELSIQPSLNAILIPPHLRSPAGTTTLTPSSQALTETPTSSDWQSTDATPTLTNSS
T1 sequence (P49841 whole entry, looked up): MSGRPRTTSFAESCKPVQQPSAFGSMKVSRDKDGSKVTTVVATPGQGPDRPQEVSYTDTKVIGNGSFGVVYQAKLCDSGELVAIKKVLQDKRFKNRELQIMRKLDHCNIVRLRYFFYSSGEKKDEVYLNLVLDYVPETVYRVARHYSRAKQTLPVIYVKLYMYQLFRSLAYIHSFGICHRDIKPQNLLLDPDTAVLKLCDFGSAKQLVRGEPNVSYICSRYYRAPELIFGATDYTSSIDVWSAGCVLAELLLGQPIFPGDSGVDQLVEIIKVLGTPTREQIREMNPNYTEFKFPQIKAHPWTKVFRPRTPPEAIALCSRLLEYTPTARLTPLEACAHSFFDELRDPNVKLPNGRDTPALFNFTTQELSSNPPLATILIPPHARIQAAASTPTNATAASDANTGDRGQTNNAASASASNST

Log IC50 [1] | Max [2] [%] | EC50 [3] [µM] | Max [4] | Structure (SMILES) | Cell permeation (MDCK) [nm/s]
-6.2 |  |  |  | Fc1ccc(/C=N/Nc2ncnc3c2cnn3-c2ccccc2)cc1 | 5
-7.8 | 26 | 4 |  | COc1cccc(-n2ncc3c(N/N=C/c4ccc(C(=O)NCCN(C)C)cc4)ncnc32)c1 | 15
-8.2 | 57 | 0.23 |  | Fc1ccc(/C=N/Nc2ncnc3c2cnn3-c2cccc3[nH]cnc23)cc1 | 92
-8.1 |  |  | inactive | COc1cccc(-n2ncc3c(N/N=C/c4ccc(F)cc4)ncnc32)c1 [GW817396X] | 5
 | 37 | 0.22 |  | COc1cccc(-n2ncc3c(N/N=C/c4ccncc4)ncnc32)c1 [GW784752X] | 127
-7 | 48 | 1.22 |  | C(=N\Nc1ncnc2c1cnn2-c1ccccc1)/c1ccncc1 | 99
-8.8 | 76 | 2.33 |  | CN(C)CCNC(=O)c1ccc(/C=N/Nc2ncnc3c2cnn3-c2cccc3[nH]cnc23)cc1 [PYRAZOLOPYRIMIDINE 1] | 15
-8.3 | 54 | 0.24 |  | CS(=O)(=O)c1ccc(/C=N/Nc2ncnc3c2cnn3-c2cccc3[nH]cnc23)cc1 | 61
-8.4 | 45 | 0.11 |  | C(=N\Nc1ncnc2c1cnn2-c1cccc2[nH]cnc12)/c1ccncc1 | 212
-7.5 | 46 | 1.88 |  | COc1cccc(-n2ncc3c(N/N=C/c4ccc(C(=O)O)cc4)ncnc32)c1 | 65
-8.6 | 19 | 0.31 |  | COc1cccc(-n2ncc3c(N/N=C/c4ccc(S(C)(=O)=O)cc4)ncnc32)c1 [PYRAZOLOPYRIMIDINE 2] | 168
-8.3 | 42 | 2.73 |  | O=C(O)c1ccc(/C=N/Nc2ncnc3c2cnn3-c2cccc3[nH]cnc23)cc1 | 17
-7.7 |  |  |  | CN(C)CCNC(=O)c1ccc(/C=N/Nc2ncnc3c2cnn3-c2ccccc2)cc1 | 98
